Measured values from different studies.
Compare with care: the assays were run in different laboratories.
Target: Mitogen-activated protein kinase kinase kinase 7 (MAP3K7, Homo sapiens, UniProt O43318)

Structure (SMILES)	read-out	action	technique	concentration	endpoint	value
FC(F)c1nc2ccccc2n1-c1nc(N2CCOCC2)nc(N2CCOCC2)n1	enzyme activity	inhibitor		10 µM	remaining activity	97%
CS(=O)(=O)N1CCCC(NC(=O)[C@H](CCC2CCCCC2)NC(=O)c2ccc(CNc3ncnc4c3nnn4-c3ccccc3)cc2)C1 (stereo partly drawn)	cell-free assay		competition with immobilised ligand	0.1 µM	remaining binding	100%
COc1cc(/C=C/C(=O)CC(=O)/C=C/c2ccc(O)c(OC)c2)ccc1O	enzyme activity	inhibitor		1 µM	activity vs control	102%
COc1cc(Cl)c(C(=O)N[C@@H](CN[C@H]2CC[C@@H](N)CC2)Cc2ccc(C#N)cc2)cc1-c1ccc(CN[C@H](C)c2ccc(C)cc2)o1	enzyme activity	inhibitor		1 µM	remaining activity	96%
Cc1nccc(COC(=O)N2C[C@@H]3[C@@H](CNC(=O)c4ccc5[nH]nnc5c4)[C@@H]3C2)n1	cell-free assay		competition with immobilised ligand	1 µM	remaining binding	75%
CC(C)c1ccc(NC(=O)c2cccs2)c(-c2nc3ccccc3[nH]c2=O)c1	enzyme activity	inhibitor		1 µM	activity vs control	106%
C=CC(=O)Nc1cc(Nc2nccc(Nc3cc(Cl)c(F)cc3C(C)(C)O)n2)c(OC)cc1N1CC[C@@H](N(C)C)C1	enzyme activity	inhibitor		1 µM	inhibition	21%
CC1=C(C#N)C(c2ccc3c(c2)c(NC(=O)c2ccccc2C)nn3C)C(C#N)=C(C)N1	cell-free assay		competition with immobilised ligand	1 µM	remaining binding	74%
O=C(Nc1cnn(-c2csc(C(=O)NC3COC3)c2)c1)Nc1c(F)cccc1Cl	enzyme activity	inhibitor		5 µM	remaining activity	109%
N[C@@H]1CCN(c2nccc(-c3cnn4ncccc34)n2)C1	binding			1 µM	remaining binding	91%
Cc1nc(C2CCN(C(=O)c3ccc(OC(F)(F)F)cc3N)CC2)c2ncc(N3CCN(C)CC3)cc2n1	cell-free assay		competition with immobilised ligand	1 µM	remaining binding	100%
Cc1ccc(C(=O)Nc2ccc(CN3CCN(C)CC3)c(C(F)(F)F)c2)cc1C#Cc1cnc2cccnn12	enzyme activity	inhibitor		23.5 nM	remaining activity	3.3%
COc1ccc2cc(OCC3(C(=O)O)CN(C(=O)c4ccc(F)cc4)C3)ccc2c1	cell-free assay		competition with immobilised ligand	1 µM	remaining binding	96%
Cc1ccc(Nc2nccc(N(C)c3ccc4c(C)n(C)nc4c3)n2)cc1S(N)(=O)=O	enzyme activity	inhibitor		0.3 µM	inhibition	-8%
CCCCNc1ncc2c(-c3ccc(F)cc3)nn(C[C@H]3CC[C@H](N)CC3)c2n1	target engagement in cells	inhibitor	chemoproteomics	20 mM	inhibition	16%
Cc1cnc(NC2CCOCC2)nc1-n1cnc(C(=O)NC(CN)c2cc(F)cc(Cl)c2)c1 (stereo not drawn)	enzyme activity	inhibitor	radiometric	1 µM	remaining activity	98%
Cc1cc(NC(=O)c2cccc3cc(-c4cccc5[nH]nc(N)c45)ccc23)ccc1F	enzyme activity	inhibitor		0.1 µM	activity vs control	100%
CNC(=O)c1cc(Oc2ccc(NC(=O)Nc3ccc(Cl)c(C(F)(F)F)c3)cc2)ccn1	cell-free assay			0.5 µM	remaining signal	101%
FC(F)(F)Oc1cccc(-c2cnc3ccc(-c4ccncc4)nn23)c1	enzyme activity	inhibitor	radiometric	5 µM	activity vs control	58%
CCCOc1ccc(OC)c(F)c1C(=O)c1ccc(C(=O)N[C@@H]2CNC[C@H]2NC(=O)c2ccc3[nH]ncc3c2)cc1	enzyme activity	inhibitor		10 µM	remaining activity	106%
C[C@H](c1ccc(F)cc1)N(Cc1cccc(C(=O)O)c1)C(=O)c1cnc2ccccc2c1	cell-free assay		competition with immobilised ligand	1 µM	remaining binding	100%
CCN(CC)CCNC(=O)c1c(C)[nH]c(/C=C2\C(=O)Nc3ccc(F)cc32)c1C	enzyme activity	inhibitor		10 µM	inhibition	92%
O=C(NC[C@@H]1[C@H]2CN(C(=O)OCc3cc(C(F)(F)F)cc(C(F)(F)F)c3)C[C@@H]12)c1ccc2[nH]nnc2c1	cell-free assay		competition with immobilised ligand	1 µM	remaining binding	94%
N#CCCc1ccc2c(c1)-c1[nH]c3ccc([N+](=O)[O-])cc3c1CC(=O)N2	cell-free assay			0.5 µM	remaining signal	38.1%
COc1cc(Nc2cnc(C#N)c(O[C@H](C)CN(C)C)n2)ncc1-c1cnn(C)c1	enzyme activity	inhibitor	radiometric	1 µM	remaining activity	97%
CS(=O)(=O)N1CCCC(NC(=O)[C@H](CCC2CCCCC2)NC(=O)c2ccc(CNC(=O)c3cnc4ccccn34)cc2)C1 (stereo partly drawn)	cell-free assay		competition with immobilised ligand	0.1 µM	remaining binding	94%
O=C1Nc2ccc(Cl)cc2C1=Cc1cc(Cl)c(O)c(Cl)c1	cell-free assay			0.5 µM	remaining signal	86.8%
